Key:
[1] = folding enthalpy; higher = less favourable; fluorescence melt of hairpins on a sequencing array, two-state fit; details: sodium 0.088 M
Summary of the method: (§1)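 Folding enthalpy and melting temperature come from bootstrapped two-state fits to Cy3 fluorescence of library hairpins carrying annealed Cy3 and quencher oligos on a sequenced MiSeq flow cell. Imaging was done in 50 mM Na-HEPES pH 8.0, 25 mM NaCl, stepping by 2.5 °C up to 60 °C, and signals were normalised to pre-quench Cy3 and to control constructs. Results of four replicates were combined by inverse variance, and fitted temperatures were raised by 9.35 °C to match UV melts.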

[2] = melting temperature; fluorescence melt of hairpins on a sequencing array, two-state fit, raised by 9.35 °C to match UV melts; details: sodium 0.088 M
Summary of the method: as §1

Row | Sequence | folding enthalpy [1] | Tm [2]
1 | GTCTGCACGAAAGTGGAC (((..(((....)))))) | -15 kcal/mol | 34.7 °C
2 | GTCTGCCGAAAGGCGAC (((.(((....)))))) | -18.1 kcal/mol | 54.9 °C
3 | GTCTGCCGAAAGGCTGAC (((.(((....))).))) | -30.5 kcal/mol | 62.1 °C
4 | GTCTGCGAAAGCACAGAC ((((((....)))..))) | -18.6 kcal/mol | 46.3 °C
5 | GTCTGCGAAAGCAGAGAC ((((((....)))..))) | -9.97 kcal/mol | 51.4 °C
6 | GTCTGCGAAAGCAGGGAC ((((((....)))..))) | -7.79 kcal/mol | 42.8 °C
7 | GTCTGCGAAAGCATCGAC ((((((....)))..))) | -14.8 kcal/mol | 33.6 °C
8 | GTCTGCGAAAGCATGAC ((((((....))).))) | -23.5 kcal/mol | 52.7 °C
9 | GTCTGCGAAAGCATGGAC ((((((....)))..))) | -15.7 kcal/mol | 40.7 °C
10 | GTCTGCGCGAAAGCGGAC (((..(((....)))))) | -13.3 kcal/mol | 45.2 °C
11 | GTCTGCGGAAACACAGAC (((((.(....).))))) | -44.1 kcal/mol | 46.7 °C
12 | GTCTGGCCGAAAGGCGAC (((..(((....)))))) | -15.7 kcal/mol | 43.9 °C
13 | GTCTGGGGAAACCTAGAC ((((.((....)).)))) | -29.7 kcal/mol | 47.6 °C
14 | GTCTGGGGAAACCTAGGC (.((.((....)).)).) | -19.8 kcal/mol | 34.8 °C
15 | GTCTGTACGAAAGTAGAC (((..(((....)))))) | -24.2 kcal/mol | 36.4 °C
16 | GTCTGTTCGAAAGAAGAC (((..(((....)))))) | -23 kcal/mol | 26.4 °C
17 | GTCTTAACGAAAGTTGAC (((..(((....)))))) | -15.8 kcal/mol | 31.9 °C
18 | GTCTTAGGAAACTAAGGC (.(((((....))))).) | -25.9 kcal/mol | 42.9 °C
19 | GTCTTAGGAAACTGAGAC ((((.((....)).)))) | -30.7 kcal/mol | 40.9 °C
20 | GTCTTCCGAAAGGACGAC (((.(((....))).))) | -40.7 kcal/mol | 48.6 °C
21 | GTCTTCGAAAGAAAAGAC ((((((....)))..))) | -17.9 kcal/mol | 30.8 °C
22 | GTCTTCGAAAGAAGTGAC ((((((....)))..))) | -13.3 kcal/mol | 34 °C
23 | GTCTTCGGAAACGAAAAC ((.((((....)))).)) | -15.4 kcal/mol | 29.2 °C

Row | Sequence | folding enthalpy [1] | Tm [2]
24 | GTCTTCGGAAACGAGGAC (((.(((....))).))) | -39.1 kcal/mol | 49.7 °C
25 | GTCTTGACGAAAGTCGAC (((..(((....)))))) | -11 kcal/mol | 35.5 °C
26 | GTCTTGCGAAAGCAGAC (((.(((....)))))) | -22.8 kcal/mol | 52.1 °C
27 | GTCTTGCGAAAGCATGAC (((.(((....))).))) | -37.7 kcal/mol | 56.1 °C
28 | GTCTTGGGAAACCAAGGC (.(((((....))))).) | -24.4 kcal/mol | 51 °C
29 | GTCTTGGGAAACCGAGAC ((((.((....)).)))) | -33 kcal/mol | 49.9 °C
30 | GTCTTTCGAAAGAACGAC (((.(((....))).))) | -40.9 kcal/mol | 41 °C
31 | GTGAAAACGAAAGTTCAC (((..(((....)))))) | -21.7 kcal/mol | 38.4 °C
32 | GTGAAACCGAAAGGTCAC (((..(((....)))))) | -20.4 kcal/mol | 42 °C
33 | GTGAAATCGAAAGATCAC (((..(((....)))))) | -17 kcal/mol | 32.8 °C
34 | GTGAACCGAAAGGTCCAC (((.(((....))).))) | -24.6 kcal/mol | 49.8 °C
35 | GTGAACCGAAAGGTGCAC (((.(((....))).))) | -39.6 kcal/mol | 60.7 °C
36 | GTGAACGAAAGTTACCAC ((((((....)))..))) | -15.3 kcal/mol | 26 °C
37 | GTGAACGAAAGTTCAC ((((((....)))))) | -26 kcal/mol | 68.6 °C
38 | GTGAACGAAAGTTCCAC ((((((....))).))) | -15.9 kcal/mol | 39.9 °C
39 | GTGAACGAAAGTTGACAC ((((((....)))..))) | -18.6 kcal/mol | 34.8 °C
40 | GTGAACGAAAGTTTACAC ((((((....)))..))) | -18.6 kcal/mol | 39.6 °C
41 | GTGAACGAAAGTTTCAC ((((((....))).))) | -22 kcal/mol | 47.9 °C
42 | GTGAACGGAAACGTTTAC ((.((((....)))).)) | -29.6 kcal/mol | 46.9 °C
43 | GTGAACTCGAAAGAGCAC (((..(((....)))))) | -13.4 kcal/mol | 35.1 °C
44 | GTGAAGGCGAAAGCCCAC (((..(((....)))))) | -15.6 kcal/mol | 46.7 °C
45 | GTGAAGGGAAACCTTCAC (((((((....))))))) | -46.1 kcal/mol | 60 °C
46 | GTGAAGGGAAACCTTTAC ((.((((....)))).)) | -25.3 kcal/mol | 39.6 °C

Row | Sequence | folding enthalpy [1] | Tm [2]
47 | GTGAAGGGAAACCTTTGC (..((((....))))..) | -20.1 kcal/mol | 31.7 °C
48 | GTGAATACGAAAGTACAC (((..(((....)))))) | -12.5 kcal/mol | 27.5 °C
49 | GTGAATGAAAATTCAC ((((((....)))))) | -29.8 kcal/mol | 52.3 °C
50 | GTGAATGGAAACATCCAC (((.(((....))).))) | -24.1 kcal/mol | 34.6 °C
51 | GTGACAGGAAACCGTCAC (((((.(....).))))) | -34.6 kcal/mol | 50.4 °C
52 | GTGACCGAAAGGTGACAC ((((((....)))..))) | -16 kcal/mol | 42.8 °C
53 | GTGACCGAAAGGTTCAC ((((((....))).))) | -29.5 kcal/mol | 53 °C
54 | GTGACCGGAAACGACCAC (((..((....))..))) | -21.2 kcal/mol | 30.4 °C
55 | GTGACCGGAAACGATCAC ((((.((....)).)))) | -39.6 kcal/mol | 46.6 °C
56 | GTGACCGGAAACGGCCAC (((.(((....))).))) | -39 kcal/mol | 54.2 °C
57 | GTGACCGGAAACGGTTAC ((.((((....)))).)) | -26.4 kcal/mol | 54.9 °C
58 | GTGACGCGAAAGCGCAC (((.(((....)))))) | -15 kcal/mol | 58.8 °C
59 | GTGACGGGAAACTGTCGC (.(((.(....).))).) | -28.2 kcal/mol | 45.8 °C
60 | GTGACTCGAAAGAGCAC (((.(((....)))))) | -26.2 kcal/mol | 48.1 °C
61 | GTGACTCGAAAGAGGCAC (((.(((....))).))) | -34.4 kcal/mol | 67.9 °C
62 | GTGACTGGAAACAGTCGC (.(((((....))))).) | -30.6 kcal/mol | 56.2 °C
63 | GTGAGAGGAAACTTTCAC ((((.((....)).)))) | -23.8 kcal/mol | 35.1 °C
64 | GTGAGCGAAAGCTAACAC ((((((....)))..))) | -15.4 kcal/mol | 44 °C
65 | GTGAGCGAAAGCTAGCAC ((((((....)))..))) | -11.4 kcal/mol | 40.4 °C
66 | GTGAGCGAAAGCTGCAC ((((((....))).))) | -13.8 kcal/mol | 48.7 °C
67 | GTGAGCGAAAGCTGCCAC ((((((....)))..))) | -8.52 kcal/mol | 37.6 °C
68 | GTGAGCGCGAAAGCGCAC (((..(((....)))))) | -11.1 kcal/mol | 52.2 °C

Reference: the array DNA melting data of Ke et al. (doi:10.1101/2024.01.08.574731)
